Source: PubChem (Broad Institute)
Ecoli rRNA inh: selective bacterial rRNA inhibition in E. coli; E. coli WT GFP vs humanized-ribosome RFP mutants, fluorescence, 24 h; stronger effect = lower value; DMSO median 0, no signal -100; GFP signal change (wild-type ribosome), % (concentration not given with the values); 350,000 compounds, 1.6% hits; AID 720706;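 active = significant combined selectivity score with lowered wild-type GFP, culture density cut under 30%, mutant RFP and density less affected; inactive = any of these conditions unmet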
S100A4 inh HTS: S100A4-myosin IIA interaction inhibition; P26447; S100A4/TAMRA-MyoIIA peptide fluorescence polarization; inhibition, % at 10.7 µM; 360,000 compounds, 0.14% hits; AID 652163;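 active = mean inhibition of at least 70% across replicates, with every replicate also reaching that level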
Target sequence (P26447 whole entry, looked up): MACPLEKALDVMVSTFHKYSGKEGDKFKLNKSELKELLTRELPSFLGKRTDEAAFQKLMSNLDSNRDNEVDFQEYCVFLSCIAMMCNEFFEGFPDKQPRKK
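assay system = human S100A4 monomer with TAMRA-labelled myosin IIA peptide | also added = labelled myosin peptide probe, 5 nM | incubation = 5 min between mix addition and reading | control set = DMSO and TFP controls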
SIRT5 block: blocks human SIRT5 desuccinylation of peptide | Q9NXA8 | Purified SirT5, succinyl-peptide AMC, trypsin-coupled fluorescence | inhibition, % at 15 µM | 330,000 compounds, 1.1% hits; in the data active = inhibition above about 15%
Target sequence (Q9NXA8 whole entry, looked up): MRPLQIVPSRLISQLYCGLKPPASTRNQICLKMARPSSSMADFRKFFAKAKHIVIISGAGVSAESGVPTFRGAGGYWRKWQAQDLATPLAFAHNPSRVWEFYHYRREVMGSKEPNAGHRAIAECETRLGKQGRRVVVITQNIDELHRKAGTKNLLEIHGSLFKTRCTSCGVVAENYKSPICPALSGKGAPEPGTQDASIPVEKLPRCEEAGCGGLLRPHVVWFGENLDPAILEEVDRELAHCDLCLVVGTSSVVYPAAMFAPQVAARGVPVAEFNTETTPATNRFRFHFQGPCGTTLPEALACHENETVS
PGC1a acetyl inh: modulators of PGC1a acetylation; U2OS PGC1a acetylation, AlphaScreen anti-acetyl-lysine; with virally co-expressed GCN5 acetyltransferase; inhibition, % at 15.6 µM; 350,000 compounds, 0.17% hits; AID 651687;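 active = every replicate shows inhibition of at least 40%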;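 also: 0% = neutral control wells and 100% = positive control wells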
Cneo AK release: causes C. neoformans cell lysis. lysis activity, % at 15 µM. adenylate kinase release luminescence, 4 h; normalised: neutral wells 0, clomiphene wells 100. 360,000 compounds, 0.2% hits;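 active = mean lysis activity across replicates of at least 80%, whatever share of replicates individually reach that level; inactive = mean lysis activity below 80%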
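Assay system: C. neoformans cells. Amount: yeast cell density of 5 × 10^6 cells/mL. Technique: AK luminescence. Buffer or medium: YPD. Times: static 4 h at 37 °C with compound, 1 h detection. Dosing: single-point compound dose. Read-out: lysis from increased AK signal.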
C2C12 statin: suppression of simvastatin myotoxicity; C2C12 myotubes + simvastatin, ATP luminescence, 48 h; scaled: DMSO 0, geranylgeraniol control 100; rescue of ATP level, % at 7.49 µM; 330,000 compounds, 0.78% hits; AID 602340;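 active = mean ATP rescue above about 67%, or every replicate alone reaching that limit, limit read from the data, passing the limit was not always enough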;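 also: myotubes were challenged with 10 µM simvastatin during compound exposure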
* marks the source's active call; other numbers are inactive results; nt = no result shown; ! = repeats disagree. A selection: hits, their analogues and other compounds. The true share with any hit is near 3%.

SMILES	Ecoli rRNA inh	S100A4 inh HTS	SIRT5 block	PGC1a acetyl inh	Cneo AK release	C2C12 statin
Oc1ccc(Cl)cc1CNCc1cccc2ccccc12	-23.5*	-3.7	-3.3	-2.9	-11.2	-2.9
CCC(=O)N1CC2(C1)[C@H](c1ccccc1)[C@H](CO)N2Cc1ccccc1F	-1.5	-9.9	12.9	-7.0	nt	nt
CC(O)[C@H]1CN=C(N)N1CC1CCCCC1 (stereo partly drawn)	-1.6	-4.2	15.5*	nt	-2.9	-13.1
S=C(NCCc1ccccc1)N1CCc2ccccc2C1	-21.9*	-17.9	-7.8	nt	nt	nt
Cc1ccc(SCCNC(=S)Nc2cc(C)ccc2C)cc1	nt	nt	nt	5.3	34.1	73.1*
CCC(=O)N1[C@H](C(=O)OC)[C@@H](CO)[C@@H]2Cn3c(ccc(/C=C/c4ccccc4)c3=O)[C@@H]21	-3.0	2.5	-73.9	nt	0.5	43.2
O=C(N1CCOCC1)N1CCN(S(=O)(=O)N2CCOCC2)CC1	nt	nt	nt	5.5	-2.1	113.7*
O=C(NCc1ccccn1)c1ccc(COc2ccc(Cl)cc2)o1	nt	nt	nt	4.4	-0.9	17.4
COC(=O)C(CC#Cc1ccc2c(c1)[C@]1(C(=O)N2)[C@H](c2ccc(OCCO)cc2)N2[C@H](c3ccccc3)[C@H](c3ccccc3)OC(=O)[C@H]2[C@@H]1C(=O)N1CCCCCCC1)C(=O)OC	nt	-40.9	2.2	5.4	-0.8	nt
CC(C)C[C@@H]1COCc2cn(nn2)CC[C@H](Cc2cccc(Cl)c2)C(=O)N1	0.4	nt	nt	nt	nt	nt
CCC(=O)N1N=C(c2c(O)n(C)c(=O)n(C)c2=O)CC1c1ccccc1 (stereo not drawn)	-46.0*	2.6	3.5	-0.2	1.1	4.3
N#C[C@H]1[C@H](c2ccccc2-c2ccccc2)[C@@H](CO)N1C(=O)Cc1ccncc1	-3.8	-10.6	-0.5	12.7	nt	nt
CCS(=O)(=O)Nc1ccc2c(c1)C(=O)N(C)[C@H]1CC[C@H](CC(=O)Nc3ccccc3C)O[C@@H]1CO2	2.0	7.9	-1.3	5.5	nt	nt
CO[C@H]1CN(C)C(=O)c2ccc(NC(=O)c3ccccc3F)cc2OC[C@@H](C)N(CC2CC2)C[C@H]1C	1.2	3.1	-5.8	-10.4	-6.9	0.9
COc1cc(OC)cc(-c2nc3ccccc3c(=O)n2OC(=O)c2ccc(Br)cc2)c1	-25.3*	0.6	1.8	3.4	nt	nt
Cc1noc(C)c1NC(=O)Nc1ccc2c(c1)C(=O)N(C)[C@H]1CC[C@H](CC(=O)N[C@H]3CCN(Cc4ccccc4)C3)O[C@H]1CO2	0.7	0.0	4.9	8.9	86.4*	-8.9
C[C@@H]1CN([C@@H](C)CO)C(=O)c2cc(NC(=O)Nc3cccc4ccccc34)ccc2O[C@@H](C)CCCCO[C@@H]1CN(C)C(=O)CCCN(C)C	1.7	52.2	4.1	-0.7	1.0	nt
CCC(c1ccccc1)C(CC)c1cc(O)c(O)c(O)c1 (stereo not drawn)	-26.1*	-5.7	7.4	-14.4	-0.3	9.0
O=C1/C(=C/c2cccs2)SC(=S)N1CC(=O)N1CCCCC1CCO (stereo not drawn)	-24.8*	-7.8	-1.0	nt	2.3	16.9
COc1ccc(CC(=O)NNC(=O)c2cnccn2)cc1	4.1	3.6	-0.7	10.5	0.0	5.8
O=C(COC(=O)c1cccs1)Nc1cccc(S(=O)(=O)NC2=NCCCCC2)c1	3.8	-1.5	0.3	nt	nt	nt
CCCCN(CC)CCCNC(=O)c1cc2c(=O)n(CC)c3ccccc3c2s1	-4.5	-23.0	-16.1	-53.4	-1.1	97.4*
C[C@@H]1CN([C@@H](C)CO)S(=O)(=O)c2ccc(C#CC3CC3)cc2O[C@@H]1CN(C)C(=O)Nc1cc(F)ccc1F	1.1	nt	nt	-3.3	nt	-10.2
COc1cccc(NC(=O)N[C@@H]2C=C[C@@H](CC(=O)NCc3ccncn3)O[C@@H]2CO)c1	0.1	90.0*	4.9	nt	-8.2	-1.3
Cc1ccc(S(=O)(=O)N2CC[C@@H]3[C@H]2c2cc(Br)ccc2N[C@@H]3CO)cc1	-10.7	2.5	15.4*	13.3	8.7	-5.9
SMILES	Ecoli rRNA inh	S100A4 inh HTS	SIRT5 block	PGC1a acetyl inh	Cneo AK release	C2C12 statin
CCC(=O)Nc1ccc2c(c1)OC[C@@H](C)N(CC1CCCCC1)C[C@@H](C)[C@H](OC)CN(C)C2=O	-0.7	nt	nt	nt	nt	nt
CCCCCn1c(=O)[nH]c2cc(C(=O)N3CCN(C(=O)OCC)CC3)ccc2c1=O	1.7	0.6	-1.1	6.3	1.6	-4.2
CCOC(=O)C(C)Sc1nc2c(cnn2-c2ccc(C)cc2)c(=O)[nH]1 (stereo not drawn)	nt	nt	nt	-8.7	1.4	96.6*
Cc1ccc(CNC(=O)COC(=O)Cn2nc(C)c([N+](=O)[O-])c2C)cc1	9.1	-3.7	-0.4	1.7	-0.2	3.0
C[C@@H]1CCCCO[C@H](CN(C)Cc2ccc(C(F)(F)F)cc2)[C@H](C)CN([C@H](C)CO)C(=O)c2cc(NS(=O)(=O)c3cccs3)ccc2O1	-1.4	21.2	16.1*	-12.8	-0.2	-60.3
O=C(COc1nsnc1N1CCOCC1)N/N=C/c1ccccc1O	-21.5*	1.8	nt	nt	nt	nt
C[C@H]1CN([C@@H](C)CO)C(=O)Cc2cc(NC(=O)Nc3ccc(C(F)(F)F)cc3)ccc2O[C@@H]1CN(C)C(=O)Nc1cccc2ccccc12	-1.6	8.8	-2.3	-14.9	-1.9	44.1
COc1ccc2c3c(n(C)c2c1)[C@H](CO)N(C(=O)CN1CCOCC1)CC31CN(C(=O)CC2CC2)C1	2.3	-3.8	-1.1	nt	nt	nt
O=C(NCC(c1ccco1)N1CCN(c2ccccc2F)CC1)C1CCCCC1 (stereo not drawn)	-12.5	8.0	19.6*	0.2	-1.1	13.2
CSc1nnc(-c2ccccc2)c(=O)[nH]1	nt	nt	nt	10.6	0.0	96.7*
COc1ccc(C(=O)NCc2nc(C)c(C)s2)cc1OC1CCN(C(C)C)CC1	5.0	3.1	15.3*	0.5	-1.7	-3.1
Cc1ccc(-c2ccccc2[C@H]2[C@@H](C#N)N(C(=O)Cc3cccnc3)[C@H]2CO)cc1	0.9	-36.8	nt	-10.9	nt	nt
CN(C)c1ncnc2c1ccn2C1OC(CO)C(O)C1O (stereo not drawn)	10.8	3.3	-2.1	52.5*	7.4	-132.4
